Assay results pooled from the literature.
Lines come from different studies, so protocols differ.
Sample: plasma

SMILES	test system	conditions	half-life [h]
C[C@@H](Nc1cc(F)cc(F)c1)c1cc(C(=O)N(C)C)cc2c(=O)cc(N3CCOCC3)oc12	human	oral, 120 mg, patients	4.62
CS(=O)(=O)CCC#N	human	oral, 1000 mg, multiple doses, once daily	24.7
CO[C@@H]1[C@H](OC(=O)N2CC(CCN3CCOCC3)C2)CC[C@]2(CO2)[C@H]1[C@@]1(C)O[C@@H]1CC=C(C)C	human	subcutaneous, 0.6 mg, single dose, healthy volunteers	0.56
COc1ccc([C@@H]2CN(C(=O)[C@@H](O)CO)C[C@@]2(C)[C@@H](C)O)cc1OC1CN(c2ccc(C)cn2)C1	human	oral, 5 mg, single dose, healthy volunteers	11.9
CCNCCCNC/C=C\CNCCCNCC	human	intravenous, 150 mg, patients, infusion	0.2
CC(C)(O)c1ccccc1-c1ccc2[nH]c(/C=C/c3ccc(C(F)(F)F)cc3)nc2c1	male human	oral, 15 mg, single dose, fasted, healthy volunteers	59.3
CC(C)n1cc(C#N)c2cc(-n3cc(C(=O)O)cn3)ccc21	male human	oral, 600 mg, single dose, fasted, healthy volunteers	11.9
c1cnc2ccc(Nc3nc(NC4CC4)c4nc[nH]c4n3)cc2c1	human	oral, 800 mg/m², patients	6
CC(C)(Sc1ccncc1-c1ccc(C#N)c2ccccc12)C(=O)O	male human	oral, 20 mg, single dose, fed, healthy volunteers	13.8
COCCOc1cnc2ccn([C@H](C)c3nnc4c(F)cc(-c5cnn(C)c5)cn34)c(=O)c2c1	human	oral, 200 mg, multiple doses, once daily, patients	8.3
COc1cc(C(=O)NC2CCN(C)CC2)c(F)cc1Nc1ncc(C(F)(F)F)c(Oc2cccc3c2C(=O)N(C)C3)n1	human	oral, 300 mg, multiple doses, once daily, patients	21.6
C#C[C@]1(COP(=O)(O)OP(=O)(O)OP(=O)(O)O)O[C@@H](n2cnc3c(N)nc(F)nc32)C[C@@H]1O	human	oral, 30 mg, single dose	118
O=C(Nc1c(Cl)cncc1Cl)c1ccc(OC(F)F)c(OCC2CC2)c1	human	oral, 0.25 mg, single dose	20.9
Cn1cc(-c2ccc(S(=O)(=O)[C@@H]3C[C@@H](C(=O)NC4(C#N)CC4)N(C(=O)C4(C(F)(F)F)CC4)C3)c(C(F)(F)F)c2)cn1	human	oral, 300 mg, single dose, fasted, healthy volunteers	16
NS(=O)(=O)NCCNc1nonc1C(=NO)Nc1ccc(F)c(Br)c1	human	oral, 100 mg, multiple doses, twice daily, steady state, patients	3.3
CO[C@H]1CC[C@H](N2C(=O)CNc3ncc(-c4ccc(C(C)(C)O)nc4)nc32)CC1	human	oral, 30 mg, patients	5.57
